In ChEMBL document CHEMBL1132324, “Structure-activity relationships in 1,4-benzodioxan-related compounds. 6. Role of the dioxane unit on selectivity for alpha(1)-adrenoreceptor subtypes” (J Med Chem, 1999):

Columns and labels:
[1] = target: T1, 5-hydroxytryptamine receptor 1A (Homo sapiens) (UniProt P08908); experiment: The binding affinity was evaluated on cloned human 5-hydroxytryptamine 1A receptor expressed in HeLa cells by using DPAT as radioligand.; assay type: cell-based
T1 sequence (whole entry): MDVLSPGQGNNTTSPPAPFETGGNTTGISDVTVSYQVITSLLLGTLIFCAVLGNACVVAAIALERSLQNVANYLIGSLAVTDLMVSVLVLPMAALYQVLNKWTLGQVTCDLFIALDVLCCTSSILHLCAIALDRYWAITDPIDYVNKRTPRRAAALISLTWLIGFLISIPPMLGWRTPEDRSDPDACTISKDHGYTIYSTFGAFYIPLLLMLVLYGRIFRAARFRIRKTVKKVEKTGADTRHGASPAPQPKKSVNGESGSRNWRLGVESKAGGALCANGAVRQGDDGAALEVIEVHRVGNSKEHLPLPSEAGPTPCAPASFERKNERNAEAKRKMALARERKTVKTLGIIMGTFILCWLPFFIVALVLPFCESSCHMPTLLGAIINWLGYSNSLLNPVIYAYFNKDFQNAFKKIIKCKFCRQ
In short: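 Membranes from HeLa cells stably expressing human 5-HT1A, in 50 mM Tris-HCl pH 7.4, 2.5 mM MgCl2, 10 μM pargyline. Nonspecific binding with 10 μM 5-HT. Filtration. Ki by Cheng-Prusoff. 2–3 experiments in triplicate.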

[2] = target: 5-hydroxytryptamine receptor 2A (Rattus norvegicus) (UniProt P14842); experiment: The binding affinity was evaluated on 5-hydroxytryptamine 2A receptor expressed in rat cortex by using [3H]ketanserin as radioligand.
In short: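 Rat cerebral cortex membranes in Tris-HCl pH 7.4 with 10 μM pargyline and 0.1% ascorbic acid. Incubated 20 min at 37 °C with 0.7–1.3 nM [3H]ketanserin. Nonspecific binding with 2 μM ketanserin. Filtration and scintillation counting. Ki by Cheng-Prusoff. 2–3 experiments in triplicate.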

[3] = target: D(2) dopamine receptor (Rattus norvegicus) (UniProt P61169); experiment: The binding affinity was evaluated on Dopamine receptor D2 expressed in rat striatum by using [3H]spiperone as radioligand; assay type: tissue-based
In short: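 Rat striatum membranes in Tris-HCl with 10 μM pargyline, 0.1% ascorbic acid, 120 mM NaCl, 5 mM KCl, 2 mM CaCl2, 1 mM MgCl2. Incubated 15 min at 37 °C with 0.2–0.6 nM [3H]spiperone. Nonspecific binding with 1 μM (+)-butaclamol. Ki by Cheng-Prusoff. 2–3 experiments in triplicate.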

[4] = test system: Alpha-1B adrenergic receptor (Cavia porcellus); experiment: Antagonist affinity was expressed as apparent pKb at Alpha-1B adrenergic receptor on isolated Guinea pig spleen (Alpha-1B)
[5] = target: T2, Alpha-1B adrenergic receptor (Homo sapiens) (UniProt P35368); experiment: The binding affinity was evaluated on cloned human Alpha-1B adrenergic receptor expressed in chinese hamster ovary(CHO) cells by using [3H]prazosin as radioligand.; assay type: cell-based
T2 sequence (whole entry): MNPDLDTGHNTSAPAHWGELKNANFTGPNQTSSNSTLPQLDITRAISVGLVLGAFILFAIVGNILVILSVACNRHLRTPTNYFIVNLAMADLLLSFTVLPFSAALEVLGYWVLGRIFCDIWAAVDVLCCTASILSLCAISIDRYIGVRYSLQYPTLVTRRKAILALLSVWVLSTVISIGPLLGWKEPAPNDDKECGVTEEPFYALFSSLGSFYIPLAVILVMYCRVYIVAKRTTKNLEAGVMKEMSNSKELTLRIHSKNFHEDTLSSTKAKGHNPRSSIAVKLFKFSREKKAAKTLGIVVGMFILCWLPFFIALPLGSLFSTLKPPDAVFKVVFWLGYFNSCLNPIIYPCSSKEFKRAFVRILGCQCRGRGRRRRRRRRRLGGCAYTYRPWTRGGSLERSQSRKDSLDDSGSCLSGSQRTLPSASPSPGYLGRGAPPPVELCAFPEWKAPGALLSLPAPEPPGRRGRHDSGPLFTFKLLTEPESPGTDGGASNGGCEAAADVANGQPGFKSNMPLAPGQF
In short: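 Membranes (30 μg protein) from CHO cells stably expressing each human α1 subtype, in 50 mM Tris-HCl pH 7.4. Incubated with 0.1–0.4 nM [3H]prazosin for 30 min at 25 °C, competitor 1 pM–10 μM. Nonspecific binding with 10 μM phentolamine. Ki by Cheng-Prusoff. 2–3 experiments in triplicate.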

[6] = target: T3, Alpha-1A adrenergic receptor (Rattus norvegicus) (UniProt P43140); experiment: Antagonist affinity was expressed as apparent pKb at Alpha-1A adrenergic receptor on isolated rat prostatic vas deferens (alpha1A).; assay type: functional, tissue-based
T3 sequence (whole entry): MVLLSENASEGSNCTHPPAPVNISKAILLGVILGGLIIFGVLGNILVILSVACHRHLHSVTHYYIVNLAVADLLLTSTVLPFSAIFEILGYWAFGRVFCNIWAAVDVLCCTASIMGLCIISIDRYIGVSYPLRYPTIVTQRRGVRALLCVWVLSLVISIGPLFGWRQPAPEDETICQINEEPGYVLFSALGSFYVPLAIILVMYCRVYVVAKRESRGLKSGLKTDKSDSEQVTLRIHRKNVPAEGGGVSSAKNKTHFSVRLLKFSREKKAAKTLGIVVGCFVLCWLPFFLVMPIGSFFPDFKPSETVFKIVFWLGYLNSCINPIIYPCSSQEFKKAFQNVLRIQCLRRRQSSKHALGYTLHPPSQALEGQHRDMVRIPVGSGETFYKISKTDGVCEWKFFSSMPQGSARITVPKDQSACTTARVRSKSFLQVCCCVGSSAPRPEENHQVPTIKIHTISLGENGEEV
In short: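 Rat prostatic vas deferens in Tyrode with 0.1 μM cocaine. Equilibrated 60 min, primed twice with 10 μM noradrenaline, then a control cumulative (–)-noradrenaline curve recorded isometrically. Antagonist equilibrated 30 min before a repeat curve. Apparent pKb = log(DR−1) − log[B], with DR as the ratio of agonist EC50 with/without antagonist. 2–3 antagonist concentrations, each tested four times.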

5-hydroxytryptamine receptor 2A (Rattus norvegicus), sequence (P14842 whole entry): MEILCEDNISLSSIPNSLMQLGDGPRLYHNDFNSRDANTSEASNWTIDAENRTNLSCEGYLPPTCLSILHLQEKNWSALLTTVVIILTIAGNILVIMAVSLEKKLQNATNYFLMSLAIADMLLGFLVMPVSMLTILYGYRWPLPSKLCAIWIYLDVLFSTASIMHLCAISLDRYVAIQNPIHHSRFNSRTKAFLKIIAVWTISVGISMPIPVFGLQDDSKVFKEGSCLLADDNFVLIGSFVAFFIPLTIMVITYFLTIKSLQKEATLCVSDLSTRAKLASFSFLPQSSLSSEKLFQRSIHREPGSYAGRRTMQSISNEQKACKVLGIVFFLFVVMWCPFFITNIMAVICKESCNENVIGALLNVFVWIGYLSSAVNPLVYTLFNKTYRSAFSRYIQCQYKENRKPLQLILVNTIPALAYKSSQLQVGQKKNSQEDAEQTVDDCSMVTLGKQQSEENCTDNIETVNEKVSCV
D(2) dopamine receptor (Rattus norvegicus), sequence (P61169 whole entry): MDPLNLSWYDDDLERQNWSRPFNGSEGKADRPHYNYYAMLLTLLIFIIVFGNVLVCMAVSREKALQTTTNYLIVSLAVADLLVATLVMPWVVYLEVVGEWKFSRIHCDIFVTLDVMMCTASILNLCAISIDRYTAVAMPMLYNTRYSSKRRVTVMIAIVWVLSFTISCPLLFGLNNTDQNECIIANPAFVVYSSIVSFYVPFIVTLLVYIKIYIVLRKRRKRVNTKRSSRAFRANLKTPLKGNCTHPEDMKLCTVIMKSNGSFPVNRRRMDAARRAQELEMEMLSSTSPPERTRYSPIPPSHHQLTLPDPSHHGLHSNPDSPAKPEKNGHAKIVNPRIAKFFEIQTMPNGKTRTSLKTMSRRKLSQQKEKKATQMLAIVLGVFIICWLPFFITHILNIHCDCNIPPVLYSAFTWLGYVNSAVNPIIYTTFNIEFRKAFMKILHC

Row | pKi [1] | pKi [2] | pKi [3] | pKb [4] | pKi [5] | pKb [6] | Structure (SMILES)
1 | 6.73 | 6.2 | < 6 |  |  |  | COc1cccc(OC)c1OCCNCC1C(=O)c2ccccc2OC1c1ccccc1 (stereo not drawn)
2 | 6.84 | < 6 | < 6 | 5.54 | 6.58 | 7.36 | COc1cccc(OC)c1OCCNCC1Oc2ccccc2CC1c1ccccc1 (stereo in doubt; 7)
3 | 7.93 |  |  | 7.87 | 9.27 | 8.39 | COc1cccc(OC)c1OCCNCCOc1ccccc1OCc1ccccc1
